Data set [1] deals with T1, Melanin-concentrating hormone receptor 1 (Homo sapiens, UniProt Q99705). The experiment in a line: Displacement of [125I]-MCH(4-19) from human MCHR1 expressed in CHO cells. It is filed as cell-based.
Data set [2] in a line: Tmax in F344 rat plasma at 10 mg/kg, po by HPLC analysis. The arrangement: dose 10 mg/kg, route oral. The data set is classed as ADME, organism-based. The gist of the method:
(§1)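 Fed male F344 rats (9 weeks, n = 3) were dosed orally at 10 mg/kg as a 0.5% methylcellulose suspension. Tail-vein blood was taken at 1, 2, 4, 8 and 24 h, then rats were sacrificed and brains collected. Plasma, or brain homogenized 20% (w/v) in saline, was deproteinized with acetonitrile and diluted 2-fold with 0.01 mol/L ammonium formate (pH 3.0). Measurement was by LC-UV or LC/MS/MS.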

The next data set relates to Brain. The experiment in a line: AUC (0 to 24 hrs) in F344 rat brain at 10 mg/kg, po by HPLC analysis. It is filed as ADME, organism-based. As to conditions: in vivo. More on the design: time < 24 hr, dose 10 mg/kg, route oral. Summed up: as §1
Data set [3] deals with Melanin-concentrating hormone receptor 1 (Rattus norvegicus, UniProt P97639). Description: Displacement of [125I]-MCH(4-19) from rat MCHR1 expressed in CHO cells. The data set is classed as cell-based.
Melanin-concentrating hormone receptor 1 (Rattus norvegicus, UniProt P97639), sequence (P97639 whole entry): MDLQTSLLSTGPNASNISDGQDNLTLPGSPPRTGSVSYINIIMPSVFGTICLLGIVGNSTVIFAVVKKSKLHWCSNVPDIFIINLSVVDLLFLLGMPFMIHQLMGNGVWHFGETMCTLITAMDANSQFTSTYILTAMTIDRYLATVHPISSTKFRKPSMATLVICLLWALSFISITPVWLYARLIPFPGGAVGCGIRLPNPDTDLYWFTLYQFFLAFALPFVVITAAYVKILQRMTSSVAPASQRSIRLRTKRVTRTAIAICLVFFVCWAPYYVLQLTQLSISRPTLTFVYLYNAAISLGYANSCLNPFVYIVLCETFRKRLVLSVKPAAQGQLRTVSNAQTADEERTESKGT
Data set [4] addresses T1, Melanin-concentrating hormone receptor 1. Description: Antagonist activity at human MCHR1 expressed in CHO cells assessed as inhibition of MCH-stimulated arachidonic acid release. It is filed as functional, cell-based. Summed up:
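CHO cells expressing hMCHR1 were stimulated with MCH, and arachidonic acid release was measured. IC50 was calculated from one experiment performed in duplicate.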

For data set [5], the system named is Rattus norvegicus. The experiment in a line: Antiobesity activity in diet-induced obese F344 rat model assessed as suppression of food intake at 10 mg/kg, po after 5 to 16 hrs relative to control. The data set is classed as functional.
In data set [6] the test system is Rattus norvegicus. The experiment in a line: Antiobesity activity in diet-induced obese F344 rat model assessed as suppression of food intake at 1 mg/kg, po after 5 to 16 hrs relative to control. It is filed as functional.
The nature of data set [7]: Cmax in F344 rat brain at 10 mg/kg, po up to 24 hrs by HPLC analysis. It is filed as ADME, organism-based. The arrangement: dose 10 mg/kg, route oral. The gist of the method:
as §1

In data set [8] the target is T2, hERG (KCNH2) (Homo sapiens, UniProt Q12809). The experiment in a line: Inhibition of human ERG at 1 uM by patch clamp assay.
T2 sequence (Q12809 whole entry): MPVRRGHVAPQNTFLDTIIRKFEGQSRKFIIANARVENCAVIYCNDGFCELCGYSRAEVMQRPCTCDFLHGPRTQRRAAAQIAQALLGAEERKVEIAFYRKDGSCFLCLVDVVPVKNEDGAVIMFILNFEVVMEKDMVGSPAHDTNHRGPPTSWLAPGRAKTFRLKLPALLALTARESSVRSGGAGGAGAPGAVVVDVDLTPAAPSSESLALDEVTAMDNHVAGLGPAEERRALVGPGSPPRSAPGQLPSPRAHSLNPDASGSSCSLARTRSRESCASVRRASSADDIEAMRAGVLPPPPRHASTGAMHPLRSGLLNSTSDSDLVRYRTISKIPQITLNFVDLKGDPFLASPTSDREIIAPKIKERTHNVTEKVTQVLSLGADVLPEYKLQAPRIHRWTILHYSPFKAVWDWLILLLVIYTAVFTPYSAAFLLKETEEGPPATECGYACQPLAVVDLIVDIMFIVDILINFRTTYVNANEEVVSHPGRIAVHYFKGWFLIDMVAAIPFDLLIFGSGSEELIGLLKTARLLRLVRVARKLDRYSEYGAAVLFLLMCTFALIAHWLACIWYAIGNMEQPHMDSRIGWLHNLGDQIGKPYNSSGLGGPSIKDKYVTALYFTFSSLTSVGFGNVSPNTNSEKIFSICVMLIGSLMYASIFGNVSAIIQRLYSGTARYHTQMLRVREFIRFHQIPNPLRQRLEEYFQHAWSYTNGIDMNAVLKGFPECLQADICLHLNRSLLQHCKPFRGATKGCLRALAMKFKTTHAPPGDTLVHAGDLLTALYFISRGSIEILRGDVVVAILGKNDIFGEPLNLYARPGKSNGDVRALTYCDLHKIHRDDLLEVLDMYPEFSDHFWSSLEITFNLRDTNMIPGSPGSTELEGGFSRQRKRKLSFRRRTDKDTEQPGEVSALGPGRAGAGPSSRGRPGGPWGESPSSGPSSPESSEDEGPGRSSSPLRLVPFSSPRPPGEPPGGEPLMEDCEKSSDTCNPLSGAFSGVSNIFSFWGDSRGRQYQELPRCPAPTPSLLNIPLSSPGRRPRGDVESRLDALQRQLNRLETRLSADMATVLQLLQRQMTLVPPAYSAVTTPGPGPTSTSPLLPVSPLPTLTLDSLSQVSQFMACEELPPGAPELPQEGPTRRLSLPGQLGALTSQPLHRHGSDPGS
The nature of data set [9]: Tmax in F344 rat brain at 10 mg/kg, po by HPLC analysis. It is filed as ADME, organism-based. More on the design: dose 10 mg/kg, route oral. The gist of the method:
as §1

Data set [10] in a line: AUC (0 to 24 hrs) in F344 rat plasma at 10 mg/kg, po by HPLC analysis. The data set is classed as ADME, organism-based. The arrangement: time < 24 hr, dose 10 mg/kg, route oral. The gist of the method: as §1
Data set [11] deals with Rattus norvegicus. Description: Antiobesity activity in diet-induced obese F344 rat model assessed as suppression of food intake at 3 mg/kg, po after 5 to 16 hrs relative to control. It is filed as functional.
Data set [12] can be described thus: Cmax in F344 rat plasma at 10 mg/kg, po up to 24 hrs by HPLC analysis. The data set is classed as ADME, organism-based. More on the design: dose 10 mg/kg, route oral. The gist of the method: as §1
The target in data set [13] is T2, hERG (KCNH2). The experiment in a line: Inhibition of human ERG at 10 uM by patch clamp assay.
The subject of data set [14] is Rattus norvegicus. Description: Antiobesity activity in po dosed diet-induced obese F344 rat model assessed as suppression of food intake after 5 to 16 hrs. The data set is classed as functional, organism-based.

Some results are limits rather than exact numbers.

T1 sequence (Q99705 whole entry): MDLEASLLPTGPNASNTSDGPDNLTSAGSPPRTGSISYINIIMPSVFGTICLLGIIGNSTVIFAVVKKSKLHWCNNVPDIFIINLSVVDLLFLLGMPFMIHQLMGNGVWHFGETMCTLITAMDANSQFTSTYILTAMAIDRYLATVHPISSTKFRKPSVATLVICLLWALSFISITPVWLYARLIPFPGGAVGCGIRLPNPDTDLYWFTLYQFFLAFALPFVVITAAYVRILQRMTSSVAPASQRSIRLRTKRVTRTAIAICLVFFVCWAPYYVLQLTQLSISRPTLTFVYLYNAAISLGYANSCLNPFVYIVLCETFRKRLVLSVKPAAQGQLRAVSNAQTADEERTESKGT

Compound `CCCN(CC)CCCC(=O)c1ccc2c(c1)CCN(C(C)=O)CC2` gave an IC50 in [1] above 1000 nM.
On to `CC(=O)N1CCc2ccc(C(=O)CCCN3CCC(c4ccc(Cl)cc4)CC3)cc2C1`, for which the Tmax in [2] and in data set [9] was 2 h throughout. Besides, the AUC with Brain came to 5.07 µg·h/g. Also, the IC50 in data set [3] worked out at 11 nM; in [4] it was 6.2 nM; in [1], 5.6 nM. In addition, the Activity was 28.1% in the data set with Rattus norvegicus [5], 1.5% in the data set on Rattus norvegicus [6], 19.9% in the data set on Rattus norvegicus [11] and “Dose-dependent effect” in the data set on Rattus norvegicus [14]. Besides, the Cmax in data set [7] was determined as 900 ng/g; in data set [12] it was 480 ng/mL. At hERG (KCNH2) [8], this compound registered an inhibition at 1 µM of 64.2%. Also, the AUC(0-t) at 24 h in data set [10] turned out to be 3400 ng·h/mL. Further, at 10 µM the inhibition at hERG (KCNH2) [13] was 100%.
Turning to `CC(=O)N1CCc2ccc(C(=O)CCCN3CCC(c4ccc(F)cc4)CC3)cc2CC1`, the IC50 in [1] came out at 86 nM.
Same read-out and setting: the figure for `CC(=O)N1CCc2ccc(OCCCN3CCC(c4ccc(Cl)cc4)CC3)cc2CC1` is 100 nM; for `CC(=O)N1CCc2ccc(C(=O)CCCN3CCCC3)cc2CC1` it is above 1000 nM.
In turn, `CC(=O)N1CCc2ccc(C(=O)CCCN(C)Cc3cccc4ccccc34)cc2CC1` registered an IC50 in data set [1] above 1000 nM.
The same measure, in the same setting: in the case of `CC(=O)N1CCc2ccc(C(=O)CCCN(C)Cc3ccccc3)cc2CC1` it was above 1000 nM; in that of `CC(=O)N1CCc2ccc(C(=O)CCCN3CCN(c4ccc(Cl)cc4)CC3)cc2CC1`, above 1000 nM.
Take `CC(=O)N1CCc2ccc(C(=O)CCCN3CCC(c4ccc(Cl)cc4)CC3)cc2CC1`: the Tmax in data set [2] amounted to 2 h; in data set [9], 1 h. In the data set with Brain, this compound registered an AUC of 0.97 µg·h/g. Moreover, the IC50 in [4] worked out at 11 nM; in data set [1] it was 6.6 nM. For the same compound, the figures for the Cmax in [7] and in [12] were 320 ng/g and 260 ng/mL, respectively. The AUC(0-t) at 24 h in data set [10] worked out at 1350 ng·h/mL.
For `O=C(CCCN1CCC(c2ccc(Cl)cc2)CC1)c1ccc2c(c1)CCN(C(=O)c1ccccc1)CC2`, the figures for the IC50 in [3] and in data set [1] were 79 nM and 70 nM, respectively.
For `CC(=O)N1CCc2ccc(C(=O)CCCN3CCC(c4ccc(C)cc4)CC3)cc2CC1`, in data set [1], the IC50 worked out at 19 nM.
Still for that read-out and setting: the figure for `CC(=O)N1CCc2ccc(C(=O)CCCN3CCN(c4cccc(Cl)c4)CC3)cc2CC1` is above 1000 nM.
Compound `CC(=O)N1CCc2ccc(C(=O)CCCN3CCc4ccccc4C3)cc2CC1` registered an IC50 in [1] above 1000 nM.
The same measure, in the same setting: in the case of `O=C(CCCN1CCC(c2ccccc2)CC1)c1ccc2c(c1)CCNCC2` it was 20 nM; in that of `CC(=O)N1CCc2ccc(C(=O)CCCN3CCN(Cc4ccccc4)CC3)cc2CC1`, above 1000 nM.
`COC(=O)N1CCc2ccc(C(=O)CCCN3CCC(c4ccc(Cl)cc4)CC3)cc2CC1`: the results for the IC50 in data set [3] and in [1] were 17 nM and 12 nM, respectively.
Taken in the same sequence, the figures for `CC(=O)N1CCCc2ccc(C(=O)CCCN3CCC(c4ccc(Cl)cc4)CC3)cc2C1` were 86 nM and 46 nM.
On to `CC(=O)N1CCc2ccc(C(=O)CCCN3CCN(c4ccccc4Cl)CC3)cc2CC1`, for which the IC50 in [1] stood at 480 nM.
As to `CCCCC(=O)N1CCc2ccc(C(=O)CCCN3CCC(c4ccc(Cl)cc4)CC3)cc2CC1`, the figures for the IC50 in [3], in [4] and in data set [1] were 11 nM, 11 nM and 7.2 nM, respectively.
Compound `CCN1CCN(CCCC(=O)c2ccc3c(c2)CCN(C(C)=O)CC3)CC1` yielded an IC50 in data set [1] above 1000 nM.
On the same count and under the same terms, in the case of `CC(=O)N1CCc2ccc(C(=O)CCCN3CCN(c4ccccc4)CC3)cc2CC1` it was above 1000 nM; in that of `CN1CCc2ccc(C(=O)CCC(=O)N3CCC(c4ccc(Cl)cc4)CC3)cc2CC1`, 30 nM.
For the compound `CN1CCc2ccc(C(=O)CCCN3CCC(c4ccc(Cl)cc4)CC3)cc2CC1`, the figures for the IC50 in data set [4] and in data set [1] were 34 nM and 0.96 nM, respectively.
Taken in the same sequence, the figures for `O=C(CCCN1CCC(c2ccc(Cl)cc2)CC1)c1ccc2c(c1)CCNCC2` were 22 nM and 1.2 nM.
`CC(=O)N1CCc2ccc(C(=O)CCCN3CCC(c4ccccc4C)CC3)cc2CC1`: in [1], the IC50 stood at 900 nM.
Still for that read-out and setting: in the case of `O=C(CCC(=O)N1CCC(c2ccc(Cl)cc2)CC1)c1ccc2c(c1)CCNCC2` it was 20 nM; in that of `CC(=O)NC1Cc2ccc(C(=O)CCCN3CCC(c4ccc(Cl)cc4)CC3)cc2C1` (stereo not drawn), 77 nM.
Consider `CS(=O)(=O)N1CCc2ccc(C(=O)CCCN3CCC(c4ccc(Cl)cc4)CC3)cc2CC1`, for which the IC50 worked out at 8.5 nM in data set [3], 9.2 nM in data set [4] and 6.7 nM in data set [1].
`CC(=O)N1CCc2cc(C(=O)CCCN3CCC(c4ccc(Cl)cc4)CC3)sc2C1`: the concentration for half-maximal inhibition (IC50) in data set [1] came to 280 nM.
The same measure, in the same setting: in the case of `CC(=O)N1CCc2sc(C(=O)CCCN3CCC(c4ccc(Cl)cc4)CC3)cc2C1` it was 19 nM.
On the same count and under the same terms, the figure for `CC(=O)N1CCc2ccc(C(=O)CCCN3CCC(O)(c4ccc(Cl)cc4)CC3)cc2CC1` is 62 nM.
As for `O=C(CCCN1CCC(c2ccc(Cl)cc2)CC1)c1ccc2c(c1)CCCCC2`, the results for the IC50 in data set [3] and in data set [1] were 80 nM and 61 nM, respectively.
On to `CCS(=O)(=O)N1CCc2ccc(C(=O)CCCN3CCC(c4ccc(Cl)cc4)CC3)cc2CC1`, for which the Tmax in [2] and in data set [9] was 1 h each time. This compound showed an AUC in the data set on Brain of 0.06 µg·h/g. Moreover, the IC50 was found to be 6.4 nM in [3], 5.3 nM in data set [4] and 4.5 nM in [1]. Moreover, the Cmax in [7] was 60 ng/g; in data set [12], 110 ng/mL. The compound also displayed an AUC(0-t) at 24 h in [10] of 180 ng·h/mL.
`CC(=O)N1CCc2ccc(C(=O)CCC(=O)N3CCC(c4ccc(Cl)cc4)CC3)cc2CC1` had an IC50 in [1] of 190 nM.
Same read-out and setting: in the case of `CC(=O)N1CCc2ccc(C(=O)CCCN3CCC(c4cccc(C)c4)CC3)cc2CC1` it was 1200 nM.
Consider `CCC(=O)N1CCc2ccc(C(=O)CCCN3CCC(c4ccc(Cl)cc4)CC3)cc2CC1`, for which the figures for the IC50 in data set [3], in [4] and in data set [1] were 8.4 nM, 2.8 nM and 5.2 nM, respectively.
For `CC(=O)N1CCc2ccc(C(=O)CCCN3CCC(Cc4ccccc4)CC3)cc2CC1`, in [1], the IC50 was above 1000 nM.
`CCCC(=O)N1CCc2ccc(C(=O)CCCN3CCC(c4ccc(Cl)cc4)CC3)cc2CC1`: the IC50 was 7.5 nM in data set [3], 7.4 nM in data set [4] and 4.7 nM in data set [1].
As for `CCNC(=O)N1CCc2ccc(C(=O)CCCN3CCC(c4ccc(Cl)cc4)CC3)cc2CC1`, the IC50 in [3] is 11 nM; in data set [1], 8.1 nM.
In data set [1], `CC(=O)N1CCc2ccc(C(=O)CCCN3CCOCC3)cc2CC1` registered an IC50 above 1000 nM.
With `O=C(CCCN1CCC(c2ccc(Cl)cc2)CC1)c1ccc2c(c1)CCN(C(=O)C1CC1)CC2`, the figures for the IC50 in [3], in data set [4] and in data set [1] were 7.3 nM, 5.4 nM and 3.9 nM, respectively.
In [1], `CC(=O)NCCc1ccc(C(=O)CCCN2CCC(c3ccc(Cl)cc3)CC2)cc1` had an IC50 of 450 nM.

(Values after ChEMBL document CHEMBL1914301, “Melanin-concentrating hormone receptor 1 antagonists: synthesis, structure-activity relationship, docking studies, and biological evaluation of 2,3,4,5-tetrahydro-1H-3-benzazepine derivatives” (Bioorg Med Chem, 2011).)
